High-throughput results: PubChem, several laboratories
Rows were chosen to be rich in hits. Some 1.3% of all compounds tested hit in one or more screens of this group.
NTR1 ag: activates human neurotensin receptor 1; P30989; NTR1-U2OS beta-arrestin-GFP spot imaging, agonist mode; activation, % at 20 µM; actives 0.17% (n = 330,000); AID 493036;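 active means activation at or above 40% of the spot to cytoplasm intensity ratio, with at least 20 cells analyzed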;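 further: 0% = DMSO without peptide and 100% = 100 nM NTR1 peptide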
PLC-gamma1 inh: inhibitors of human phospholipase C gamma1; P19174; purified PLC-gamma1, fluorogenic substrate, fluorescence; inhibition, % at 12.2 µM; actives 0.84% (n = 370,000); AID 720700
PLC-beta3 inh: PLC-beta3 (human) inhibition, primary screen; actives 0.18% (n = 370,000); inhibition, % at 12.2 µM; Purified PLC-beta3, fluorogenic substrate, fluorescence; in the data active means inhibition above about 11%;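 further: 0% = median of compound wells on plate and 100% = full blocker control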
Target sequence (Q01970 whole entry, looked up): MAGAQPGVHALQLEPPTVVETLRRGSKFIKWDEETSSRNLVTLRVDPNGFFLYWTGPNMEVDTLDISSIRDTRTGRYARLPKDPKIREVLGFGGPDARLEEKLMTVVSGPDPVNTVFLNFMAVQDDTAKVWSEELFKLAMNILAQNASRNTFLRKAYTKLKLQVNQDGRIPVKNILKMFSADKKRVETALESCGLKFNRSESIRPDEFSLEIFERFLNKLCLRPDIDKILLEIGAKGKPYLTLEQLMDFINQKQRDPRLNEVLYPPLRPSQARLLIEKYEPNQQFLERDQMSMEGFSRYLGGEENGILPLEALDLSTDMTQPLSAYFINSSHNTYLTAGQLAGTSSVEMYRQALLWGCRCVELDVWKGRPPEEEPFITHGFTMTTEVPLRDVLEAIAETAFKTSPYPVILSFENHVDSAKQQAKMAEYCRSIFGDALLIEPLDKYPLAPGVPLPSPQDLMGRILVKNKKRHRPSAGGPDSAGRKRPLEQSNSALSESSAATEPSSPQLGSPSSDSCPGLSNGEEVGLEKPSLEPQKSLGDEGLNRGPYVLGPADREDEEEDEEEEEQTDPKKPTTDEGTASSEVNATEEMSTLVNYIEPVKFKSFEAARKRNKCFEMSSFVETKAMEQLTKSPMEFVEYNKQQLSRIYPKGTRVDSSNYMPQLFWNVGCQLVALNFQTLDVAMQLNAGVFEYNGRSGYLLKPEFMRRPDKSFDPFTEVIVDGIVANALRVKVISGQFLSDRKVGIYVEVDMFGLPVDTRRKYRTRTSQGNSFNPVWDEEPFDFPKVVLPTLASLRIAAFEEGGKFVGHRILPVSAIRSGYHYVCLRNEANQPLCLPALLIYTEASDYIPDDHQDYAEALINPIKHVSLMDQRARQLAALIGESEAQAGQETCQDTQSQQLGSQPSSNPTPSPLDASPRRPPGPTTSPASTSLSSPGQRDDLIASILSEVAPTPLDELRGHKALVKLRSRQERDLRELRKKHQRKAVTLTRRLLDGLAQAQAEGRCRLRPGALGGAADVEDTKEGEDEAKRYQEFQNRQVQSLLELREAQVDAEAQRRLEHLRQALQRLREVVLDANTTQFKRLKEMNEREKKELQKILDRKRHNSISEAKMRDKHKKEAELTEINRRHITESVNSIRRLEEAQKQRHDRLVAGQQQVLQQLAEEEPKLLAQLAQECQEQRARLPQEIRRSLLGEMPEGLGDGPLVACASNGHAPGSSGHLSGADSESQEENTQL
Arrestin-AP2 inh: blocks beta-arrestin peptide binding to AP2 adaptin. AID 504490. actives 0.31% (n = 340,000). inhibition, % at 10 µM. FITC-arrestin peptide / GST-AP2 beads, flow cytometry; AP2 beta2 appendage carries R879A mutation;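 active means inhibition above a set limit, near 3 SD of compounds lacking own fluorescence, cut at about 54% in these data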;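 further: plate controls were DMSO wells for no effect and 5 µM unlabelled arrestin peptide for full effect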
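Measured by: flow cytometry, FL1 (488/535 nm); Material: AP2 appendage R879A on GSH beads; Evaluation: percent response; Timing: pre-incubation 12 min, peptide binding 1 h, room temperature; Also added: 50 nM FITC-arrestin peptide; Medium: PBS with 0.05% Tween 20 and 0.1% BSA.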
PLCg1 ctr: inhibits human PLC-gamma1 in PLC-beta3 counter-screen | shares compounds with PLC-gamma1 inh | purified PLC-gamma1, fluorogenic substrate, fluorescence | inhibition, % at 12.3 µM | actives 3.1% (n = 3,300) | AID 743258
PLCb3 confirm: confirmation of human PLC-beta3 inhibitors; shares compounds with PLC-gamma1 inh; purified PLC-beta3, fluorogenic substrate fluorescence; inhibition, % at 12.3 µM; actives 1% (n = 3,300); AID 743261; in the data active means inhibition above about 11%
The depositor's hits bear a star; nt = no result shown. Unless noted, no stated cut-off is given here; in the data, active means inhibition above about 9.5%; inactive means the rest.

SMILES	NTR1 ag	PLC-gamma1 inh	PLC-beta3 inh	Arrestin-AP2 inh	PLCg1 ctr	PLCb3 confirm
CCOc1ccccc1NC(=O)Nc1ccncc1	8	9.8*	7	28	-5	0
Cc1ccc(-n2nc3c(c2NC(=O)c2ccc4c(c2)OCO4)CS(=O)C3)cc1 (stereo not drawn)	-1	11*	6	-8	-3	3
CN(CC(=O)Nc1cccc(F)c1)C(=O)CCCc1cccs1	3	13*	10	0	-1	0
CN(C)S(=O)(=O)c1cccc(C(=O)N/N=C\c2ccccc2[N+](=O)[O-])c1	nt	0	-17	nt	nt	nt
CCCCCCCCOc1ccc(C(=O)O)cc1	2	1	-1	-4	nt	nt
C=CCN=C1NC(c2cccc(Cl)c2)C(C(=O)OC)=C(C)N1Cc1cccc(C(F)(F)F)c1 (stereo not drawn)	nt	9	12*	nt	-11	-7
CCc1ccc(NC(=O)CCNC(=O)Cn2cnc3ccccc3c2=O)cc1	1	3	-4	0	nt	nt
CCC(=O)Nc1ccc2c(c1)C(=O)N(C)[C@@H]1CC[C@@H](CC(=O)NCCN3CCCCC3)O[C@H]1CO2	nt	8	-3	nt	nt	nt
OC(c1ccccc1)(c1ccccc1)C1CCN(CCCOc2ccc(-c3cccnc3)cc2)CC1	nt	0	1	nt	nt	nt
CO[C@@H]1[C@H](O)CC[C@]2(O)CN(c3ccccc3)[C@](C)([C@H](O)CC=C(C)C)[C@@H]12	nt	-5	-9	nt	nt	nt
Cc1cnc(CNC(=O)c2csc(COCCO)n2)cn1	nt	3	0	nt	nt	nt
CCOc1ccccc1NC(=O)C1CCCN1C(=O)c1cccs1 (stereo not drawn)	0	10*	-2	-3	-7	-2
COC(=O)c1ccc2c(c1)C(C)(C)C(/C=C/c1ccc(OC)c(OC)c1OC)=[N+]2C	38	-190	-281	6	nt	nt
C[C@@H](O[Si](c1ccccc1)(c1ccccc1)C(C)(C)C)[C@H]1C(=O)N[C@H](Cc2cn(S(=O)(=O)c3ccccc3)c3ccccc23)C(=O)N1C	nt	1	3	nt	nt	nt
CC(C)=CCC/C(C)=C/C[C@]12C[C@H](C(=O)O)N(C(=O)OC(C)(C)C)[C@@H]1N(C(=O)OC(C)(C)C)c1ccccc12	nt	-2	-5	nt	nt	nt
CC(C)c1nc(N(C)S(C)(=O)=O)nc(-c2ccc(F)cc2)c1/C=C/[C@H](O)C[C@@H](O)CC(=O)O	nt	-1	3	nt	nt	nt
COc1ccc(C2C(C#N)=C(N)Nc3onc(C(C)(C)C)c32)c(OC)c1 (stereo not drawn)	0	6	11*	19	-3	-1
COC[C@H]1CCCN1c1ccc2c(c1)O[C@@H](COCc1ccccc1)CN([C@H](C)c1ccccc1)S2(=O)=O	nt	10*	-4	nt	-3	-2
CC(=O)N1C[C@@H](c2c[nH]c3ccccc23)C=C[C@H]1C(=O)NS(=O)(=O)c1ccc(C)cc1	nt	53*	-17	nt	48*	-16
Cc1ccc(-c2nc3cc(NC(=O)C(C)C)ccc3o2)cc1	1	-56	-72	-10	nt	nt
O=C(CCN1CCCCO1)N1CCCC(Nc2ccc(F)c(F)c2)C1 (stereo not drawn)	2	4	-3	-5	nt	nt
CN1/C(=C/C(=O)C2CCC2)Sc2ccccc21	1	11*	10	10	0	2
CCCNC(=O)CSc1n[nH]c(=O)n1CCc1ccccc1	0	0	-3	1	nt	nt
O=C(Nc1ccc(SC(F)F)cc1)C12CCC(CC1)C2	3	-1	0	9	nt	nt
O[C@H](COc1ccccc1)CN1CCC(C(O)(c2ccccc2)c2ccccc2)CC1	nt	5	12*	nt	-4	-1
SMILES	NTR1 ag	PLC-gamma1 inh	PLC-beta3 inh	Arrestin-AP2 inh	PLCg1 ctr	PLCb3 confirm
O=C(Nn1c(C2CCC2)nc2ccccc2c1=O)c1cccs1	0	9	15*	-7	-6	-4
Cc1cc(OC(C)C(=O)N(Cc2cccs2)C2CCS(=O)(=O)C2)ccc1Cl (stereo not drawn)	9	0	3	22	nt	nt
CCC[C@H]1[C@@H](OC(=O)NCCc2ccccc2)CC[C@@]23CCCN2C(=O)CCC[C@@H]13	nt	1	1	nt	nt	nt
O=C(NCc1ccccc1)c1cc(S(=O)(=O)N2CCCCC2)ccc1N1CCOCC1	0	-3	-5	10	nt	nt
COc1ccc(CNc2nc(NCc3ccc(OC)cc3)c3[nH]cnc3n2)cc1	6	12*	9	nt	0	-2
CN(CC(=O)Nc1ccc(Cl)c(C(F)(F)F)c1)C(=O)Cc1n[nH]c(=O)c2ccccc12	1	10*	-3	-6	-2	1
CCC1(C)Cc2c(C#N)c(N)sc(=S)c2CO1 (stereo not drawn)	-2	-26	-29	6	nt	nt
c1ccc(Nc2cc(Nc3ccccc3)[nH]n2)cc1	1	22*	5	-5	3	3
COCCCNC(=O)C[C@H]1C[C@@]2(C(=O)OC)C(=C[C@H](C(C)(C)C)O[C@@H]2C)N(CCC2=CCCCC2)C1=O	nt	3	4	nt	nt	nt
Cc1ccc(S(=O)(=O)Cc2nc3ccccc3c(=O)[nH]2)cc1	-1	-2	19*	6	-16	9
CCCC(C)C(=O)Nc1cc([N+](=O)[O-])ccc1F (stereo not drawn)	-2	9.7*	4	22	2	0
O=C(CCCN1C(=O)/C(=C\c2cccs2)SC1=S)Nc1ccc(O)cc1C(=O)O	0	-1	-6	-6	nt	nt
CC(=O)OCC(=O)NCC1CCN(C(=O)C(=O)c2cc3ccccc3o2)CC1	nt	4	1	nt	nt	nt
CC(=O)C1C(c2ccccc2)c2c(n[nH]c2C)CC1(C)O (stereo not drawn)	1	12*	3	-9	-4	-3
Nc1c(C(=O)N2CCN(c3ccccc3)CC2)nnn1Cc1ccc(Cl)cc1	nt	1	4	nt	nt	nt
O=C(O)c1ccc2c(c1)C(=O)/C(=C\c1ccco1)C2=O	0	36*	5	11	23*	-9
O=C(Nc1cccc([N+](=O)[O-])c1)Nc1ccc2c(c1)OCCO2	0	10*	-1	-3	1	3
C=CCn1c(N2CCCC2)nc2c1c(=O)n(C)c(=O)n2C	0	9.7*	-1	-2	3	2
O=C(Nc1cccc(F)c1)OC1CC2CC1[C@H]1CCCCN1[C@H]2Cc1ccccc1 (stereo partly drawn)	nt	-5	-8	nt	nt	nt
CC(C)CCNC(=O)NC(=O)COC(=O)CCN=C1NS(=O)(=O)c2ccccc21	-1	11*	-2	-12	-8	-1
CO/N=C/C(C#N)=C/c1ccc(OC)cc1	0	15*	7	0	-2	1
COc1ccc(Cc2nnc(SCC(=O)Nc3ccc(C)cc3)n(N)c2=O)cc1	0	10*	-4	2	-8	-3
NS(=O)(=O)c1cccc(NC(=O)COC(=O)CC2Sc3ccccc3NC2=O)c1 (stereo not drawn)	-2	4	4	-1	nt	nt
COC(=O)C1=C(C)N(Cc2cccc(C(F)(F)F)c2)C(=NCc2ccc(OC)cc2)NC1c1ccc(Cl)cc1 (stereo not drawn)	nt	0	3	nt	nt	nt
